Sampled rows, rich in hits. Any-hit rate of the full collection: about 2.3%.
Rpn11 inh = blocks the human proteasome subunit Rpn11. calls only at 20 µM. O00487. 360,000 compounds, 0.59% hits. human 26S proteasome, Ub4-pepOG fluorescence polarization; 20S core pre-blocked with epoxomicin;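 active means inhibition at 20 µM, scaled to each plate's controls, above about 33%, limit read from the data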
Target sequence (O00487 whole entry, looked up): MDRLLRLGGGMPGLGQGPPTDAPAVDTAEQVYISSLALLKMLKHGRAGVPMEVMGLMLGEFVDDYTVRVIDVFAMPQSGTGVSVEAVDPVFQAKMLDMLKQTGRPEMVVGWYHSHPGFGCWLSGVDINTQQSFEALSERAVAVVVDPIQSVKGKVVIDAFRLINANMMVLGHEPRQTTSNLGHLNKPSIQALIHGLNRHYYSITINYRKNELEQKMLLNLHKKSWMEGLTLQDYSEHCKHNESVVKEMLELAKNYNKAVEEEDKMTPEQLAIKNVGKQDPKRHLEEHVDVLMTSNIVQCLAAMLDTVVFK
CSN inh = blocks human CSN-mediated cullin deneddylation. Q92905. Purified CSN, SCF-Nedd8-OG deneddylation, fluorescence polarization. inhibition, % at 12.5 µM. 360,000 compounds, 0.38% hits. AID 651999;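 active means pattern-corrected inhibition above about 35%, with an unprinted fluorescence ratio check between 0.5 and 1.5, limit read from the data, passing the limit was not always enough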;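 further: 0% = enzyme with substrate and 100% = substrate without enzyme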
Target sequence (Q92905 whole entry, looked up, one chain of several): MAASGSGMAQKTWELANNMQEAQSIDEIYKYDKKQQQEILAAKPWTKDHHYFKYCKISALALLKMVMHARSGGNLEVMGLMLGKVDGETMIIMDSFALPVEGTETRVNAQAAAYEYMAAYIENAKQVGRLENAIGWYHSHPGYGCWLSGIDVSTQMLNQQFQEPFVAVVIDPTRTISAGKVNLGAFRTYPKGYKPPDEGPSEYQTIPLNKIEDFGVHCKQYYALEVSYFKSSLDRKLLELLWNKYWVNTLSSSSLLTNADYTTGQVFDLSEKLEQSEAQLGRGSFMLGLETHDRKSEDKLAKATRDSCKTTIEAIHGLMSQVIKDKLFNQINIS
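Material: purified human Csn5 enzyme expressed in HEK293T cells / Medium: Tris buffer pH 7.5, NaCl, DTT, Tween-20, trehalose, ovalbumin / Compound dosing: 12.5 µM single point / Schedule: 90 min incubation of compound, enzyme and substrate at room temperature / Signal: fluorescence polarization of the substrate / Control set: no-enzyme wells high, enzyme-with-substrate wells low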
CRFR2-BP ag = CRF-BP/CRF-R2 complex agonism; 350,000 compounds, 0.46% hits; activation, % at 13.2 µM; AID 588473; HEK293 CRF-R2/CRF-BP, calcium dye fluorescence (FLIPR); percent of saturating CRF peptide response;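 active means activation of at least 50%, plus an integration ratio under a set limit after plate pattern correction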;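 further: plate controls were neutral control wells without compound for no effect and CRF at EC100 for full effect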
CRFR2-BP antag = blocks CRF-induced signaling of the CRF-BP/CRF-R2 complex | HEK293 CRF-R2/CRF-BP, CRF-induced calcium fluorescence | inhibition, % at 11.8 µM | 350,000 compounds, 0.59% hits | AID 588475;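 active means inhibition of the ligand-induced calcium signal above about 50% at the single tested concentration, limit read from the data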
TPT1 inhibitor = blocks Candida albicans tRNA 2'-phosphotransferase; recombinant caTPT1, FP RNA substrate dephosphorylation; inhibition, % at 5 µM; 300,000 compounds, 0.81% hits;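 active means inhibition above the mean of all tested compounds plus 3 SD, set per screening campaign, cut at about 24% in these data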;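 further: plate controls were DMSO alone for no effect and ferristatin control at 100 nM for full effect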
HNF4A DNA FP = change in binding of human HNF4 alpha to DNA. P41235. HNF4a-FITC DNA binding, fluorescence polarization, 1 h. activity change, % at 10 µM. 360,000 compounds, 0.3% hits. AID 1224865; in the data active means activity change above about 30%, passing the limit was not always enough
Numbers without * were called inactive; i = inactive; · = no result shown; + = active, no number.

SMILES	Rpn11 inh	CSN inh	CRFR2-BP ag	CRFR2-BP antag	TPT1 inhibitor	HNF4A DNA FP
CCOC(=O)c1ccccc1NC(=O)COC(=O)c1ccccc1C(=O)N(C)c1ccccc1	i	4.6	-0.6	18.4	-1.0	-4.6
COc1ccc2c(c1OC)C(=O)N1c3ccccc3COC21 (stereo not given)	i	4.2	-1.7	66.7*	-5.5	0.5
Cc1csc(NC(=O)c2cc(-c3ccco3)nc3ccccc23)n1	i	45.8*	-1.1	14.7	6.7	-38.0
COc1ccccc1-c1nn(-c2ccccc2)cc1C(=O)N1CCN(C(=O)c2ccco2)CC1	i	-6.2	-2.3	-20.8	·	1.1
COC(=O)NN1C(=O)C(c2ccccc2)=C(c2ccc(Cl)cc2)C1=O	i	3.0	-4.0	50.6*	-2.0	1.2
CCc1noc(C)c1C(=O)N1CCSC1=Nc1cccc(Cl)c1C	i	4.8	-2.7	71.2*	0.3	0.2
CCOC(=O)NC(O)C(=O)c1cccs1 (stereo not given)	i	-1.2	0.4	64.8*	-0.4	-1.5
COc1cc(C=O)ccc1OCCOCCOc1ccc(Cl)cc1Cl	i	3.4	-2.2	69.0*	-2.9	0.4
Cc1cc(C)cc(-n2c(C)cc(C(=S)N3CCOCC3)c2C)c1	i	2.3	-1.8	56.8*	-4.2	-1.2
Cc1cn(-c2cc(NC(=O)c3ccc(C)c(NC(=O)c4cccc(-c5cn[nH]c(=O)c5)c4)c3)cc(C(F)(F)F)c2)cn1	+	13.4	-0.3	2.0	-1.1	25.4
COC(=O)C1=C(O)/C(=C\c2ccc(CNS(=O)(=O)c3ccc(Cl)cc3)o2)N=C1C	i	11.8	15.2	15.4	2.7	9.1
CC(=O)Nc1cccc(-c2csc(NCc3ccccc3)n2)c1	i	5.7	-0.6	-2.3	-2.7	0.9
O=C1NN(c2ccc(Cl)c(Cl)c2)C(=O)/C1=C/c1ccc(-c2ccccc2C(=O)O)o1	i	8.4	-1.7	6.4	·	-14.2
Nc1ccc(C(=O)N/N=C\c2cc(N=Nc3cccc4ccccc34)ccc2O)cc1	i	-3.2	-0.3	59.2*	0.1	3.3
Cc1ccc(C2C(C(=O)c3cccs3)=C(O)C(=O)N2c2nnc(C)s2)cc1 (stereo not given)	i	-23.4	134.3*	-74.9	-22.3	-79.7
COc1ccc(NC(=O)Nc2nnc(C(C)(C)C)s2)cc1	i	3.1	3.6	58.3*	-1.4	1.8
CCc1ccc(/C=C2\SC(=S)N(CCCC(=O)NC3=NCCS3)C2=O)cc1	i	-1.9	0.9	-18.2	·	-1.7
O=C(NCCCn1ccnc1)C(F)(F)C(F)(F)C(=O)NCCCn1ccnc1	i	-1.3	1.0	-5.5	1.1	-4.3
COc1ccc(OCCN2CCC(C(=O)NC(c3ccc(Cl)cc3)c3ncccc3C)CC2)cc1 (stereo not given)	i	5.6	·	·	·	-0.1
Cc1ccsc1/C=N\NC(=O)CCc1c(C)n[nH]c1C	i	-6.7	4.5	52.1*	-1.3	2.6
NC(=O)C1CCN(C(=O)c2cc(-c3ccc(Cl)cc3)nc3ccccc23)CC1	i	0.6	-0.5	-0.6	·	4.9
CC(=O)Nc1cccc(-c2cc(NC=O)c3ncc(-c4ccc(C(C)=O)cc4)n3c2)c1	i	7.0	·	·	·	9.0
Fc1cccc(NC(=S)NCc2ccc(Cl)cc2)c1	i	-19.0	-2.5	53.9*	1.0	-1.2
Oc1ccc2nnc3c(Br)cnn3c2c1	i	-44.8	146.0*	-64.1	-63.2	-90.3
CC(C)=CCN1CCN(Cc2coc3ccc(C)cc3c2=O)CC1CCO (stereo not given)	i	-1.0	0.8	3.3	-0.1	50.9*
SMILES	Rpn11 inh	CSN inh	CRFR2-BP ag	CRFR2-BP antag	TPT1 inhibitor	HNF4A DNA FP
N#C/C(=N\Nc1cccc(Cl)c1)C(=O)c1ccccc1	i	-1.9	57.6*	46.7	-1.3	0.7
O=C(c1ccccc1)c1ccc(O)cc1O	i	-77.7	60.7*	-43.8	-19.7	-104.7
O=C(NNC(=S)NC(=O)c1cccs1)c1ccc(O)cc1	i	-0.1	2.0	-0.8	·	-0.5
COc1ccc(C(=O)O)cc1NC(=S)NC(=O)c1ccc(-c2ccc(Cl)cc2)o1	i	6.2	-2.4	86.4*	·	-2.9
CNC(=S)Nc1ccc(OCc2ccccc2)cc1	i	3.5	-2.1	39.5	1.2	0.1
CCOC(=O)NNC(=O)c1[nH]c2ccc(Br)cc2c1-c1ccccc1	i	-3.4	-0.5	56.6*	-0.2	1.2
COc1ccc(C(=O)COC(=O)CCNS(=O)(=O)c2ccc(NC(C)=O)cc2)c(OC)c1	i	0.8	0.8	51.3*	-0.7	1.9
COc1ccccc1/C=C/C=N/NC(=O)c1cc(-c2ccco2)[nH]n1	i	44.9*	1.9	-19.9	4.6	-18.0
O=C(Cc1ccccc1F)OCC(=O)N1CCc2ccccc21	i	3.3	1.1	-17.7	-2.9	0.3
CC(C)N1CCN(Cc2nc(-c3ccccc3)cs2)CC1CCO (stereo not given)	i	2.4	-2.6	82.0*	1.1	1.2
CCSc1nc2ccccc2n1CC(=O)N1CCCCC1	i	3.7	1.7	85.7*	2.9	-0.7
CC(OC(=O)c1nn(C)c(=O)c2ccccc12)C(=O)NCc1ccc2c(c1)OCO2 (stereo not given)	i	-2.4	-3.5	-8.7	-0.5	-3.5
CCN(C(=O)CSc1cc(-c2ccccc2)c2ccc(OC)cc2n1)C1CCS(=O)(=O)C1 (stereo not given)	i	-4.0	41.8	-67.2	-2.8	1.4
CCN1CCc2c(sc(NC(=O)c3ccc(S(=O)(=O)N4CCCC4)cc3)c2C(=O)NC)C1	i	0.3	1.9	-15.8	17.1	5.9
COCC(=O)N[C@H]1C=C[C@@H](CC(=O)NCc2ccccc2OC)O[C@@H]1CO	·	1.0	·	·	·	1.8
CCc1ccccc1S(=O)(=O)Cc1ccc(C(=O)N2CCN(c3ccccc3OC)CC2)o1	i	-1.4	-0.1	8.7	0.2	0.3
O=C(NC1CCCCC1)C(CCc1ccccc1)N1CCOCC1 (stereo not given)	i	3.0	·	·	·	2.1
Cc1cc(Cc2cc(C)c(O)c(CO)c2)cc(CO)c1O	i	2.0	1.6	-20.7	·	0.5
Cc1ccc(CNC(=O)COC(=O)CSc2ccc(Br)cc2C)cc1	i	2.6	1.3	6.8	-1.0	1.8
CCN(c1ccccc1)S(=O)(=O)c1cc(NC(=O)Nc2ccccc2C#N)ccc1Cl	i	-10.2	9.0	-6.5	-4.1	-2.5
O=C(c1ccccc1)c1cccs1	i	-4.5	1.1	-0.8	-0.5	-3.1
CC1(C(=O)Nc2ccccc2Cc2ccccc2)CCN1Cc1ccccc1Cl (stereo not given)	i	-4.3	·	·	·	-1.6

Compound activity deposited in PubChem BioAssay by several laboratories.
